Experimental data reported in ChEMBL document CHEMBL4619801, “Discovery of Phthalazinone Derivatives as Novel Hepatitis B Virus Capsid Inhibitors” (J Med Chem, 2020).

Tests used:
Hepatitis B virus [1] = assay: Antiviral activity against Hepatitis B virus assessed as reduction in HBV DNA-free capsid formation; assay type: functional, organism-based
[2] = Toxicity in human HepG2.2.15 cells; assay type: cell-based, HepG2 2.2.15
Method in brief: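 HepG2.2.15 cells seeded at 4 × 10³ cells/well and exposed to a range of compound concentrations for 8 days. MTT (final 2.5 mg/mL) was added for 1 h at 37 °C, then cells were lysed in 10% SDS/50% DMF, pH 7.2. OD was read at 570 nm and % cell death calculated. CC50 is the mean ± SD of at least two independent determinations.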

[3] = Half life in Sprague-Dawley rat at 20 mg/kg, po dosed as single administration; assay type: ADME, organism-based; settings: in vivo
[4] = Cmax in Sprague-Dawley rat at 20 mg/kg, po dosed as single administration; assay type: ADME, organism-based; set-up: dose 20 mg/kg, route oral; settings: in vivo
[5] = AUC (0 to t) in Sprague-Dawley rat at 20 mg/kg, po dosed as single administration; assay type: ADME, organism-based; settings: in vivo
[6] = Oral bioavailability in Sprague-Dawley rat at 20 mg/kg dosed as single administration; assay type: ADME, organism-based; settings: in vivo
[7] = Half life in Sprague-Dawley rat at 2 mg/kg, iv dosed as single administration; assay type: ADME, organism-based; settings: in vivo
[8] = Retention time of the compound by […]; assay type: physicochemical
[9] = Drug metabolism in human liver microsomes assessed as compound level by measuring LC-MS area at 3 uM in presence of NADPH incubated for 60 mins by UPLC-UV/QTOF MS analysis; assay type: ADME, Microsome; settings: 1 h
Method in brief: (§1)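 Each incubation held liver microsomes (human, monkey, dog, rat or mouse) at 0.5 mg/mL with 3.0 μM compound in 100 mM potassium phosphate, pH 7.4. After 3 min prewarming at 37 °C, the reaction was started with 1 mM NADPH. It was stopped at 60 min with ice-cold acetonitrile. Parent remaining and metabolites were judged from relative UV area.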

[10] = Drug metabolism in dog liver microsomes assessed as compound level by measuring LC-MS area of metabolite-M1 at 3 uM in presence of NADPH incubated for 60 mins by UPLC-UV/QTOF MS analysis; assay type: ADME, Canis lupus familiaris, Microsome; settings: 1 h; method in brief: as §1
[11] = Drug metabolism in rat liver microsomes assessed as compound level by measuring LC-MS area of metabolite-M1 at 3 uM in presence of NADPH incubated for 60 mins by UPLC-UV/QTOF MS analysis; assay type: ADME, Microsome; settings: 1 h; method in brief: as §1
[12] = Drug metabolism in mouse liver microsomes assessed as compound level by measuring LC-MS area at 3 uM in presence of NADPH incubated for 60 mins by UPLC-UV/QTOF MS analysis; assay type: ADME, Microsome; settings: 1 h; method in brief: as §1
[13] = Drug metabolism in mouse liver microsomes assessed as compound level by measuring LC-MS area of metabolite-M2 at 3 uM in presence of NADPH incubated for 60 mins by UPLC-UV/QTOF MS analysis; assay type: ADME, Microsome; settings: 1 h; method in brief: as §1
[14] = Drug metabolism in human liver microsomes assessed as compound level by measuring UV-area at 3 uM in presence of NADPH incubated for 60 mins by UPLC-UV/QTOF MS analysis; assay type: ADME, Microsome; settings: 1 h; method in brief: as §1
[15] = Drug metabolism in human liver microsomes assessed as compound level by measuring UV-area of metabolite-M1 at 3 uM in presence of NADPH incubated for 60 mins by UPLC-UV/QTOF MS analysis; assay type: ADME, Microsome; settings: 1 h; method in brief: as §1
[16] = Drug metabolism in monkey liver microsomes assessed as compound level by measuring UV-area at 3 uM in presence of NADPH incubated for 60 mins by UPLC-UV/QTOF MS analysis; assay type: ADME, Macaca mulatta, Microsome; settings: rhesus monkey, 1 h; method in brief: as §1
[17] = Drug metabolism in monkey liver microsomes assessed as compound level by measuring UV-area of metabolite-M1 at 3 uM in presence of NADPH incubated for 60 mins by UPLC-UV/QTOF MS analysis; assay type: ADME, Macaca mulatta, Microsome; settings: rhesus monkey, 1 h; method in brief: as §1
[18] = Drug metabolism in dog liver microsomes assessed as compound level by measuring UV-area of metabolite-M1 at 3 uM in presence of NADPH incubated for 60 mins by UPLC-UV/QTOF MS analysis; assay type: ADME, Canis lupus familiaris, Microsome; settings: 1 h; method in brief: as §1
[19] = Drug metabolism in rat liver microsomes assessed as compound level by measuring UV-area at 3 uM in presence of NADPH incubated for 60 mins by UPLC-UV/QTOF MS analysis; assay type: ADME, Microsome; settings: 1 h; method in brief: as §1
[20] = Drug metabolism in rat liver microsomes assessed as compound level by measuring UV-area of metabolite-M1 at 3 uM in presence of NADPH incubated for 60 mins by UPLC-UV/QTOF MS analysis; assay type: ADME, Microsome; settings: 1 h; method in brief: as §1
[21] = Drug metabolism in mouse liver microsomes assessed as compound level by measuring UV-area at 3 uM in presence of NADPH incubated for 60 mins by UPLC-UV/QTOF MS analysis; assay type: ADME, Microsome; settings: 1 h; method in brief: as §1
[22] = Drug metabolism in mouse liver microsomes assessed as compound level by measuring UV-area of metabolite-M1 at 3 uM in presence of NADPH incubated for 60 mins by UPLC-UV/QTOF MS analysis; assay type: ADME, Microsome; settings: 1 h; method in brief: as §1
[23] = Drug metabolism in mouse liver microsomes assessed as compound level by measuring UV-area of metabolite-M2 at 3 uM in presence of NADPH incubated for 60 mins by UPLC-UV/QTOF MS analysis; assay type: ADME, Microsome; settings: 1 h; method in brief: as §1
[24] = Drug metabolism in monkey liver microsomes at 3 uM in presence of NADPH incubated for 60 mins by UPLC-UV/QTOF MS analysis relative to control; assay type: ADME, Macaca mulatta, Microsome; settings: rhesus monkey, read-out: Drug metabolism; method in brief: as §1
[25] = Drug metabolism in dog liver microsomes at 3 uM in presence of NADPH incubated for 60 mins by UPLC-UV/QTOF MS analysis relative to control; assay type: ADME, Canis lupus familiaris, Microsome; settings: read-out: Drug metabolism; method in brief: as §1
[26] = Drug metabolism in rat liver microsomes at 3 uM in presence of NADPH incubated for 60 mins by UPLC-UV/QTOF MS analysis relative to control; assay type: ADME, Microsome; settings: read-out: Drug metabolism; method in brief: as §1
[27] = Drug metabolism in mouse liver microsomes at 3 uM in presence of NADPH incubated for 60 mins by UPLC-UV/QTOF MS analysis relative to control; assay type: ADME, Microsome; method in brief: as §1
[28] = Drug level in Sprague-Dawley rat liver at 20 mg/kg, po dosed as single administration measured up to 24 hrs; assay type: ADME, organism-based; settings: in vivo
[29] = Drug level in CD1 mouse liver at 20 mg/kg, po dosed as single administration measured up to 24 hrs; assay type: ADME, organism-based; settings: in vivo
Method in brief: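 ICR (CD-1) mice were dosed orally at 20 mg/kg. At set times (1, 3, 8 and 24 h), blood was taken from the heart and portal vein under isoflurane anesthesia and spun to plasma. Livers were removed after portal vein perfusion, rinsed in saline, weighed and homogenized in saline (5 mL/g). Samples were analysed by UPLC–MS/MS in positive electrospray mode.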

[30] = Cytotoxicity in human HepG2.2.15 cells assessed as reduction in cell viability incubated for 8 days by MTT assay; assay type: cell-based, HepG2 2.2.15
Method in brief: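 This was run in the same 8-day HepG2.2.15 cultures. After the medium was removed, MTT was added (final 2.5 mg/mL) for 1 h at 37 °C. Cells were lysed in 10% SDS/50% DMF, pH 7.2, and OD was read at 570 nm to give % cell death. CC50 was averaged with SD from at least two independent determinations.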

Hepatitis B virus [31] = assay: Antiviral activity against HBV infected in human HepG2.2.15 cells assessed as reduction in cytoplasmic HBV-DNA replication incubated for 8 days by real-time PCR analysis; assay type: functional, organism-based; settings: HepG2 2.2.15, 192 h

## Cc1cc(-c2ccc(F)nc2F)nn(Cc2ccc(Cl)cc2)c1=O
Hepatitis B virus [1]
  IC50: 0.087 µM
[2]
  CC50: 90.6 µM
[3]
  half-life: 2.96 h
[4]
  Cmax: 352 ng/mL
[5]
  AUC(0-t): 1100 ng·h/mL
[6]
  bioavailability: 25.3%
[7]
  t1/2: 2.03 h
[8]
  Retention_time: 7.3 min
[9]
  Activity: 13.5 ×10³ No_unit
[10]
  Activity: 5.97 ×10³ No_unit
[11]
  Activity: 3.05 ×10³ No_unit
[12]
  Activity: 1 ×10³ No_unit
[13]
  Activity: 0.79 ×10³ No_unit
[14]
  Activity: 82 ×10³ No_unit
[15]
  Activity: 51.3 ×10³ No_unit
[16]
  Activity: 34.1 ×10³ No_unit
[17]
  Activity: 113 ×10³ No_unit
[18]
  Activity: 84.6 ×10³ No_unit
[19]
  Activity: 44.8 ×10³ No_unit
[20]
  Activity: 56.7 ×10³ No_unit
[21]
  Activity: < 5 ×10³ No_unit
[22]
  Activity: 117 ×10³ No_unit
[23]
  Activity: 15.4 ×10³ No_unit
[24]
  metabolised at 1 h, 3 µM: 73%
[25]
  metabolised at 1 h, 3 µM: 79%
[26]
  metabolised at 1 h, 3 µM: 64%
[27]
  metabolised at 1 h, 3 µM: > 95%
[28]
  Drug uptake: Not Active
[29]
  Drug uptake: Not Active
[30]
  CC50 at 192 h: 83.8 µM
Hepatitis B virus [31]
  IC50: 0.098 µM
